Test results taken from ChEMBL document CHEMBL4673298, “Exploration of Structure-Activity Relationship of Aromatic Aldehydes Bearing Pyridinylmethoxy-Methyl Esters as Novel Antisickling Agents” (J Med Chem, 2020).
Activity calls are given as the source filed them. The calls are words filed in the database; no cut-off is given here.

Tests used:
Red blood cell [1] = experiment: Binding affinity to Hemoglobin in sickle cell RBCs from blood isolated from patient with homozygous SS assessed as increase in hemoglobin modification at 1 mM under hypoxic conditions incubated for 2 hrs […]; assay type: tissue-based; settings: Homo sapiens
Method in brief: (§1)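 SS blood, hematocrit 20%, incubated under air with compound (0.5, 1, 2 mM) at 37 °C for 1 h, then hypoxic (2.5% O2/97.5% N2) at 37 °C for 2 h. Cells are washed and hemolyzed. Lysate is run on weak cation-exchange HPLC to quantify Hb adduct (modified Hb). Three biological replicates, mean ± SD.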

Red blood cell [2] = experiment: Binding affinity to Hemoglobin in sickle cell RBCs from blood isolated from patient with homozygous SS assessed as increase in hemoglobin modification at 2 mM under hypoxic conditions incubated for 2 hrs […]; assay type: tissue-based; settings: Homo sapiens; method in brief: as §1
Red blood cell [3] = experiment: Binding affinity to Hemoglobin in sickle cell RBCs from blood isolated from patient with homozygous SS assessed as increase in hemoglobin modification under hypoxic conditions incubated for 2 hrs […]; assay type: tissue-based; settings: Homo sapiens; method in brief: as §1
Red blood cell [4] = experiment: Binding affinity to Hemoglobin in sickle cell RBCs from blood isolated from patient with homozygous SS assessed as increase in Hb affinity for oxygen under hypoxic conditions incubated for 2 hrs by oxygen equilibrium curve study; assay type: tissue-based; settings: Homo sapiens
Method in brief: (§2)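 SS blood, hematocrit 20%, incubated under air with compound (0.5, 1, 2 mM) at 37 °C for 1 h, then hypoxic (2.5% O2/97.5% N2) at 37 °C for 2 h. Cells are washed in PBS and hemolyzed hypotonically. Lysate in 0.1 M potassium phosphate pH 7.0 is run by Hemox analysis for P50. ΔP50 is given as percent of DMSO control. Three biological replicates, mean ± SD.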

[5] = Inhibition of sickling in sickle cell RBCs from blood isolated from patient with homozygous SS at 2 mM under hypoxic conditions incubated for 2 hrs; assay type: functional; settings: Homo sapiens, Erythrocyte
Method in brief: (§3)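 SS blood, hematocrit 20%, preincubated under air with compound (0.5, 1, 2 mM) for 1 h at 37 °C, then 2 h hypoxia (2.5% O2/97.5% N2) at 37 °C. Aliquots are fixed in 2% glutaraldehyde without air exposure. Cell morphology is scored from bright-field images at 40×. Three biological replicates, mean ± SD.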

Erythrocyte = experiment: Inhibition of sickling in sickle cell RBCs from blood isolated from patient with homozygous SS under hypoxic conditions incubated for 2 hrs; assay type: functional, tissue-based; settings: Homo sapiens; method in brief: as §3
Homo sapiens [6] = organism: Homo sapiens; experiment: Binding affinity to Hemoglobin in normal human whole blood assessed as increase in Hb affinity for oxygen at 2 mM by oxygen equilibrium curve study; assay type: tissue-based
Method in brief: (§4)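 Normal human whole blood, hematocrit 30%, incubated with or without compound in DMSO (0.5, 1.0 or 2.0 mM; 2 mM for the time course) at 37 °C. The blood is tonometered about 7 min at 37 °C against gas with 0.804, 2.935 and 5.528% O2 (6, 20, 40 mmHg). sO2 and pO2 are read on a blood gas analyzer. ΔP50% is taken relative to no compound. Time course sampled at 1, 2, 4, 8, 12, 24 h.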

Homo sapiens [7] = organism: Homo sapiens; experiment: Binding affinity to Hemoglobin in normal human whole blood assessed as increase in Hb affinity for oxygen incubated for 1.5 hrs by oxygen equilibrium curve study; assay type: tissue-based; method in brief: as §4
Red blood cell [8] = experiment: Binding affinity to Hemoglobin in sickle cell RBCs from blood isolated from patient with homozygous SS assessed as increase in Hb affinity shift for oxygen at 2 mM under hypoxic conditions incubated for 2 hrs by oxygen equilibrium curve study; assay type: tissue-based; settings: Homo sapiens; method in brief: as §2
Red blood cell [9] = experiment: Binding affinity to Hemoglobin in sickle cell RBCs from blood isolated from patient with homozygous SS assessed as increase in Hb affinity shift for oxygen at 1 mM under hypoxic conditions incubated for 2 hrs by oxygen equilibrium curve study; assay type: tissue-based; settings: Homo sapiens; method in brief: as §2
Red blood cell [10] = experiment: Binding affinity to Hemoglobin in sickle cell RBCs from blood isolated from patient with homozygous SS assessed as increase in hemoglobin modification at 0.5 mM under hypoxic conditions incubated for 2 hrs […]; assay type: tissue-based; settings: Homo sapiens; method in brief: as §1
[11] = Inhibition of sickling in sickle cell RBCs from blood isolated from patient with homozygous SS at 1 mM under hypoxic conditions incubated for 2 hrs; assay type: functional; settings: Homo sapiens, Erythrocyte; method in brief: as §3
[12] = Inhibition of sickling in sickle cell RBCs from blood isolated from patient with homozygous SS at 0.5 mM under hypoxic conditions incubated for 2 hrs; assay type: functional; settings: Homo sapiens, Erythrocyte; method in brief: as §3
Red blood cell [13] = experiment: Binding affinity to Hemoglobin in sickle cell RBCs from blood isolated from patient with homozygous SS assessed as increase in Hb affinity shift for oxygen at 0.5 mM under hypoxic conditions incubated for 2 hrs by oxygen equilibrium curve study; assay type: tissue-based; settings: Homo sapiens; method in brief: as §2

| SMILES | Activity (Red blood cell [1]) [%] | Activity (Red blood cell [2]) [%] | Activity (Red blood cell [3]) | Activity (Red blood cell [4]) | inhibition at 2000 µM [5] [%] | inhibition (Erythrocyte) | Activity (Homo sapiens [6]; TDE = time-dependent effect) | Activity (Homo sapiens [7]) | Activity (Red blood cell [8]) [%] | Activity (Red blood cell [9]) [%] | Activity (Red blood cell [10]) [%] | inhibition at 1000 µM [11] [%] | inhibition at 500 µM [12] [%] | Activity (Red blood cell [13]) [%] | Activity (Homo sapiens [6]) |
| --- | --- | --- | --- | --- | --- | --- | --- | --- | --- | --- | --- | --- | --- | --- | --- |
| COC(=O)c1cncc(COc2ccc(OC)cc2C=O)c1 | 60 | < 100 | Dose-dependent effect | Dose-dependent effect | > 90 | Dose-dependent effect | Tde | Dose-dependent effect | – | – | – | – | – | – | – |
| COC(=O)c1cncc(COc2cccc(O)c2C=O)c1 | 60 | < 100 | Dose-dependent effect | Dose-dependent effect | > 90 | Dose-dependent effect | – | – | – | – | – | – | – | – | – |
| COC(=O)c1ccc(COc2ccc(OC)cc2C=O)cn1 | 64 | 81.3 | Dose-dependent effect | Dose-dependent effect | 96.5 | Dose-dependent effect | Tde | Dose-dependent effect | 32.3 | 19.5 | 36.1 | 81.6 | 29.1 | 9.9 | – |
| COC(=O)c1ccc(COc2cccc(O)c2C=O)cn1 | 92.5 | 100 | Dose-dependent effect | Dose-dependent effect | 98.9 | Dose-dependent effect | Tde | Dose-dependent effect | 60.1 | 44.2 | 47.8 | 90.7 | 39.5 | 16.3 | – |
| COC(=O)c1cccc(COc2ccc(OC)cc2C=O)n1 | 41.7 | 63.8 | Dose-dependent effect | Dose-dependent effect | 88 | Dose-dependent effect | – | inactive | 37.1 | 20.1 | 20.9 | 48.2 | 17.5 | 4.8 | inactive |
| COC(=O)c1cccnc1COc1ccc(OC)cc1C=O | 49.9 | 67.5 | Dose-dependent effect | Dose-dependent effect | 99 | Dose-dependent effect | Tde | Dose-dependent effect | 21.3 | 12.8 | 32.1 | 71.7 | 41.8 | 5.9 | – |
| COC(=O)c1ccc(COc2ccc(OC)cc2C=O)nc1 | – | – | – | – | – | – | – | inactive | – | – | – | – | – | – | inactive |
| COC(=O)c1ccnc(COc2cccc(O)c2C=O)c1 | > 80 | < 100 | Dose-dependent effect | Dose-dependent effect | > 90 | Dose-dependent effect | Tde | Dose-dependent effect | – | – | – | – | – | – | – |
| COC(=O)c1ccc(COc2cccc(O)c2C=O)nc1 | – | – | – | – | – | – | – | inactive | – | – | – | – | – | – | inactive |
| COC(=O)c1ncccc1COc1cccc(O)c1C=O | – | – | Dose-dependent effect | Dose-dependent effect | > 90 | Dose-dependent effect | – | inactive | – | – | – | – | – | – | inactive |
| CC(C)n1nccc1-c1ncccc1COc1cccc(O)c1C=O [VOXELOTOR] | 100 | – | – | – | – | – | – | – | – | 80 | 55 | 98 | 56 | 41 | – |
